We go through 17 molecules from ChEMBL document CHEMBL1133504 (J Med Chem, 2000).

Series [1] can be described thus: Evaluated for Pharmacokinetic property: Area under the curve. The format is ADME. Also noted: concentration or dose not given beside the values.
The nature of series [2]: Evaluated for time required to reach maximum concentration in plasma. The format is ADME.
A further series deals with Syrian golden hamster. Nature of the series: Suppression of Hamster ethanol intake by 0.07 mmol o.d. i.p. In kind it is functional, Mesocricetus auratus. A digest of the protocol:
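Male Syrian golden hamsters (80-120 g) at 23 °C on a 12/12-h cycle had free access to chow, water and 15% ethanol. Baseline was 6 days of daily ip saline with 0.5% DMSO. Then 0.07 mmol ip daily for 6 days. 24-h ethanol intake recorded. Mean ± SD of 4-6 hamsters.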

Series [3] is filed under the species Mesocricetus auratus. Nature of the series: Evaluated for the 5-HIAL accumulation in isolated Hamster Liver Mitochondria at the 3 uM.
The target in series [4] is Monoamine oxidase (Mesocricetus auratus). Nature of the series: Inhibition of Hamster Liver mitochondrial Monoamine oxidase.
In series [5] the test system is Aldehyde dehydrogenase, mitochondrial (Mesocricetus auratus). Put plainly: Accumulation of 5 HIAL in isolated Hamster Liver Mitochondria at 3 uM.
Series [6] has the same test system. Put plainly: Accumulation of 5 HIAL in isolated Hamster Liver Mitochondria at 9 uM.
For series [7] the test system is unchanged. Nature of the series: Accumulation of 5 HIAL in isolated Hamster Liver Mitochondria at 0.3 uM.
The test system is the same in series [8]. Put plainly: Accumulation of 5 HIAL in isolated Hamster Liver Mitochondria at 0.9 uM.
For series [9], the species on record is Mesocricetus auratus. Put plainly: Evaluated for percentage inhibition of 5-HIAA formation in isolated Hamster Liver Mitochondria at the 9 uM.

Regarding `O=c1cc(-c2ccccc2)oc2c(O)c(O)ccc12` [7,8-DIHYDROXYFLAVONE], the AUC in series [1] was found to be 111 nM hr ml. Besides, the time of peak concentration (Tmax) in [2] was 0.5 h. This molecule displayed a Suppression with Syrian golden hamster of 0%. In addition, the Control in the series filed under Mesocricetus auratus [3] stood at 79.1%.
`O=c1c(-c2ccc(O)cc2)coc2cc(OCCCCCCBr)ccc12`: the AUC in series [1] worked out at 62 nM hr ml. Also, in series [2], the Tmax was found to be 2 h. This molecule also came in with a Suppression in the series on Syrian golden hamster of 29%. In [4], this molecule displayed an IC50 of 2000 nM. The Control in [5] came out at 108%; in series [6], 74%; in [7], 144%; in [8] it was 112%.
For `C=CCOc1ccc2c(=O)c(-c3ccc(O)cc3)coc2c1`, the AUC in series [1] was 29 nM hr ml. The Tmax in [2] was found to be 1 h. Moreover, in the series with Syrian golden hamster, the Suppression is 0%. In series [4], the IC50 came to 450 nM. Further, the Control in series [5] was 56.1%; in series [6], 26.7%; in series [7] it was 106%; in [8] it was 91%.
The molecule `O=c1c(-c2ccc(O)cc2)coc2cc(O)ccc12` [DAIDZEIN] returned an AUC in series [1] of 130 nM hr ml. Further, the Tmax in series [2] turned out to be 1 h. Also, the Suppression in the series with Syrian golden hamster is 22%. This molecule also came in with an inhibition in the series listed under Mesocricetus auratus [9] of 80.6%.
In turn, `O=c1c(-c2ccc(O)cc2)coc2cc(OCCC3OCCCO3)ccc12` came in with an AUC in series [1] of 99 nM hr ml. In addition, the Tmax in series [2] worked out at 0.5 h. This molecule also returned a Suppression in the series with Syrian golden hamster of 32%. This molecule came in with an IC50 in series [4] of 7000 nM. Further, the Control in [5] came to 141%; in series [6], 86.1%; in [7], 165%; in series [8] it was 176%.
In turn, `CCOc1ccc2c(=O)c(-c3ccc(O)cc3)coc2c1` displayed an AUC in [1] of 38 nM hr ml. The Tmax in series [2] amounted to 1 h. In the series on Syrian golden hamster, this molecule came in with a Suppression of 0%. Further, the concentration for half-maximal inhibition (IC50) in series [4] worked out at 300 nM. The Control in [5] was 34.3%; in series [6] it was 17.8%; in series [7] it was 88.6%; in series [8] it was 62.9%.
`O=c1c(-c2ccc(O)cc2)coc2cc(OCCCCBr)ccc12`: in series [1], the AUC is 68 nM hr ml. Besides, the Tmax in [2] was determined as 2 h. In addition, the Suppression with Syrian golden hamster is given as 14%. Besides, in series [4], the IC50 was found to be 4000 nM. The Control in series [5] came to 87.7%; in [6] it was 42.9%; in [7] it was 112%; in series [8], 116%.
For `O=C(O)CCCCCCOc1ccc2c(=O)c(-c3ccc(O)cc3)coc2c1`, the AUC in series [1] stood at 68 nM hr ml. In series [2], the Tmax came out at 0.5 h. This molecule came in with a Suppression with Syrian golden hamster of 69%. This molecule yielded a 50% inhibitory concentration (IC50) in series [4] of 2100 nM. Further, the Control in [5] came out at 228%; in series [6], 192%; in series [7] it was 310%; in series [8], 265%.
In [1], `O=c1cc(-c2ccccc2)oc2cc(O)cc(O)c12` [CHRYSIN] showed an AUC of 110 nM hr ml. Also, in series [2], the time of peak concentration (Tmax) came out at 1 h. In addition, the Suppression with Syrian golden hamster stood at 0%.
The like results for `O=C(O)CCCCCCCCCCOc1ccc2c(=O)c(-c3ccc(O)cc3)coc2c1` were, in that order, 56 nM hr ml, 0.5 h and 86%.
For `COc1ccc(-c2coc3cc(O)cc(O)c3c2=O)cc1` [BIOCHANIN] the same measures were 99 nM hr ml, 1 h and 0%.
The like results for `O=c1c(-c2ccc(O)cc2)coc2cc(O)cc(O)c12` [GENISTEIN] were, in that order, 134 nM hr ml, 1 h and 0%.
In series [1], `O=C(O)CCCCCCCCCOc1ccc2c(=O)c(-c3ccc(O)cc3)coc2c1` yielded an AUC of 73 nM hr ml. Moreover, in series [2], the Tmax came to 0.5 h. In the series on Syrian golden hamster, this molecule registered a Suppression of 84%. The same molecule showed an IC50 in [4] of 10000 nM. Moreover, the Control in series [5] turned out to be 189%; in series [6], 129%; in series [7], 234%; in series [8], 233%.
`O=C(O)CCCCCOc1ccc2c(=O)c(-c3ccc(O)cc3)coc2c1` had an AUC in series [1] of 77 nM hr ml. Besides, the Tmax in series [2] turned out to be 0.5 h. The same molecule yielded a Suppression with Syrian golden hamster of 69%.
With `O=c1c(-c2ccc(O)cc2)coc2cc(OCCCBr)ccc12`, the AUC in series [1] stood at 73 nM hr ml. For the same molecule, the time to peak (Tmax) in series [2] stood at 2 h. In addition, in the series with Syrian golden hamster, the Suppression was 0%. In [4], the IC50 was 150 nM. The Control in [5] stood at 34.7%; in series [6], 20.5%; in series [7], 75.8%; in series [8] it was 57.8%.
In series [1], `O=c1c(-c2ccc(O)cc2)coc2cc(OCC(O)CO)ccc12` (stereo not drawn) yielded an AUC of 141 nM hr ml. For the same molecule, the time to peak (Tmax) in series [2] stood at 0.5 h. In the series with Syrian golden hamster, the Suppression is on record as 0%. In series [4], this molecule yielded an IC50 of 1700 nM. The Control in series [5] came out at 63%; in series [6], 30.5%; in [7], 112%; in series [8], 97.5%.
In [1], `O=c1c(-c2ccc(O)cc2)coc2cc(O[C@@H]3O[C@H](CO)[C@@H](O)[C@H](O)[C@H]3O)ccc12` [DAIDZIN] had an AUC of 120 nM hr ml. Further, the Tmax in series [2] came to 1 h. In addition, the Suppression in the series on Syrian golden hamster is 62%.

What is called Tmax is the time from dosing to the highest level. Usually IC50 stands for the concentration that gives 50% inhibition. One may read the inhibition as the percentage by which the read-out fell short of the control.
